The subject of assay [1] is Escherichia coli. Nature of the assay: Inhibition of Escherichia coli MC4100 His6-tagged LptB overexpressed in Escherichia coli BL21 (deltaDE3) assessed as inorganic phosphate release at 100 uM after 5 mins by molybdate method. The gist of the method:
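Single-point assay. Purified His-LptB (7 μM) in 50 mM Tris-HCl pH 8.0, 500 mM NaCl, 10% glycerol was preincubated 5 min at 25 °C with 100 μM inhibitor (2% DMSO final). Started with 1 mM ATP at 25 °C and quenched in the linear range with 12% SDS. Released phosphate was read by molybdate absorbance, relative to a DMSO control.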

In assay [2] the test system is Escherichia coli. Put plainly: Antibacterial activity against Escherichia coli NR698 assessed as growth inhibition after 24 hrs by microdilution method. The settings on record: NR698, 24 h. In kind it is functional. (In general: Broth dilution looks for growth in wells or tubes with falling amounts of substance.)
Assay [3] has as its system Escherichia coli. Nature of the assay: Inhibition of Escherichia coli MC4100 LptBFGC overexpressed in Escherichia coli BL21 (deltaDE3) assessed as inorganic phosphate release at 100 uM after 5 mins by molybdate method. The gist of the method:
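Detergent-purified LptBFGC, 0.2 μM in 50 mM Tris-HCl pH 8.0, 500 mM NaCl, 10% glycerol, 0.05% DDM. Preincubated 5 min at 25 °C with 100 μM inhibitor (2% DMSO final). Reaction started with 0.5 mM ATP at 25 °C and stopped in the linear range with 12% SDS. Phosphate was measured by modified molybdate method, relative to uninhibited DMSO control.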

Assay [4] relates to Escherichia coli. Nature of the assay: Antibacterial activity against Escherichia coli MC4100 assessed as growth inhibition after 24 hrs by microdilution method. The class given is functional. The settings on record: MC4100, 24 h.
The test system of assay [5] is Escherichia coli. Nature of the assay: Inhibition of Escherichia coli MC4100 His6-tagged LptB overexpressed in Escherichia coli BL21 (deltaDE3) assessed as inorganic phosphate release after 5 mins by molybdate method. The gist of the method: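 His-tagged LptB, Ni-NTA and size-exclusion purified, at 7 μM in 50 mM Tris-HCl pH 8.0, 500 mM NaCl, 10% glycerol. Varied inhibitor concentrations (DMSO, 2% final) were preincubated 5 min at 25 °C, then ATP was added at 25 °C. Stopped within the linear range with an equal volume of 12% SDS. Phosphate was read by modified molybdate absorbance and normalized to the DMSO control.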

The subject of assay [6] is Escherichia coli. Nature of the assay: Inhibition of Escherichia coli MC4100 LptBFGC overexpressed in Escherichia coli BL21 (deltaDE3) assessed as inorganic phosphate release after 5 mins by molybdate method. The gist of the method: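 LptBFGC was expressed from an LptCAB-His6 plasmid in BL21(λDE3) (50 μM IPTG, 2 h, 37 °C) and purified in DDM. Assayed at 0.2 μM in 50 mM Tris-HCl pH 8.0, 500 mM NaCl, 10% glycerol, 0.05% DDM. Varying inhibitor (2% DMSO) was preincubated 5 min at 25 °C, then ATP was added. Quenched in the linear range with SDS. Molybdate phosphate read-out, normalized to DMSO.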

Assay [7] concerns Escherichia coli. Nature of the assay: Selectivity ratio of IC50 for Escherichia coli MC4100 LptBFGC to IC50 for Escherichia coli MC4100 His6-tagged LptB.

Each structure is given as a SMILES string. In brackets after ≈: the same amount, converted by molar mass. Activity calls are given as the source filed them.

`CSc1ccccc1-c1cc2[nH]c3ccc(O)cc3c2c2c1C(=O)NC2=O`: the inhibition entry in assay [1] and in assay [3] was “Active” each time. Moreover, the MIC (in general, the smallest concentration in the dilution series that meets the test's criterion for growth inhibition) is 25 µM (≈ 9.36 µg/mL) in assay [2] and above 100 µM in assay [4].
On to `O=C1NC(=O)c2c1c(-c1ccccc1Cl)cc1c2c2cc(O)c(OCCCN3CCCC3)cc2n1CCO`, for which the inhibition result in assay [1] and in assay [3] was “Active” throughout. Further, the MIC in assay [2] was 100 µM (≈ 53.4 µg/mL); in assay [4] it was above 100 µM.
For `O=C1NC(=O)c2c1c(-c1ccccc1Br)cc1[nH]c3ccc(O)cc3c21`, the inhibition result in assay [1] and in assay [3] was “Active” in each case. Moreover, the MIC in assay [2] was 12.5 µM (≈ 5.09 µg/mL); in assay [4] it was above 100 µM.
Take `CN(C)CCCOc1cc2c(cc1O)c1c3c(c(-c4ccccc4Cl)cc1n2C)C(=O)NC3=O`: the inhibition result in assay [1] and in assay [3] was “Active” each time. Besides, the MIC is 25 µM (≈ 11.9 µg/mL) in assay [2] and above 100 µM in assay [4].
Regarding `O=C1NC(=O)c2c1c(-c1ccccc1Cl)cc1[nH]c3ccc(O)cc3c21`, the MIC is 25 µM (≈ 9.07 µg/mL) in assay [2] and above 100 µM in assay [4].
As for `Cn1c2cc(OCCCN3CCCC3)c(O)cc2c2c3c(c(-c4ccccc4Cl)cc21)C(=O)NC3=O`, the inhibition entry in assay [1] and in assay [3] was “Active” in each case. Also, the MIC in assay [2] is 100 µM (≈ 50.4 µg/mL); in assay [4] it was above 100 µM.
As for `Cn1c2cc(S(=O)(=O)CCCN3CCCC3)c(O)cc2c2c3c(c(-c4ccccc4Cl)cc21)C(=O)NC3=O`, the inhibition entry in assay [1] and in assay [3] was “Active” each time. Further, the values for the MIC in assay [2] and in assay [4] were 50 µM (≈ 27.6 µg/mL) and above 100 µM, respectively.
As to `O=C1NC(=O)c2c1c(-c1c(Cl)cccc1Cl)cc1[nH]c3ccc(O)cc3c21`, the inhibition entry in assay [5] and in assay [6] was “Dose-dependent effect” each time. Moreover, the MIC is 12.5 µM (≈ 4.97 µg/mL) in assay [2] and above 100 µM in assay [4]. For the same molecule, the Ratio IC50 in assay [7] is 6.

Values taken from ChEMBL document CHEMBL2406992, “Validation of inhibitors of an ABC transporter required to transport lipopolysaccharide to the cell surface in Escherichia coli” (2013).
